PG9 Ab binder: binders of HIV-1 gp120 antibody PG9, primary screen, biochemical, TR-FRET | HIV-1 gp120 / PG9 antibody interaction | TR-FRET gp120-PG9 antibody binding | inhibition, % at 6.7 µM | 360,000 compounds, 0.43% hits; in the data active means inhibition above about 8.5%
Tb MetRS inh: T. brucei MetRS inhibitors, primary screen, biochemical, luminescence. purified T. brucei MetRS, ATP depletion, Kinase-Glo luminescence. inhibition, % at 11.9 µM. 360,000 compounds, 0.4% hits. AID 624268, 2012;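 active means inhibition above a per-plate cutoff of the control wells' mean inhibition plus 3 SD, cut at about 5.5% in these data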;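 further: 0% = DMSO wells median and 100% = median of wells with control inhibitor compound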
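Test system – parasite MetRS enzyme · Reagent – substrates ATP, L-methionine and bulk Escherichia coli tRNA · Doses – 11.9 µM compound single dose, 0.9% DMSO · Times – 15 min enzyme-compound preincubation, 2 h reaction, 10 min detection, 25 °C · Signal – Kinase-Glo luminescence, ATP depletion format · Controls – DMSO-only wells as low control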
Rin1 Abl inh: inhibitors of Rin1-Abl protein binding, primary screen, biochemical, TR-FRET; 360,000 compounds, 0.4% hits; AID 588664, 2011; Tyrosine-protein kinase ABL1 (Homo sapiens) + Ras and Rab interactor 1 (Homo sapiens), …; inhibition, % at 7.35 µM; in the data active means inhibition above about 5%, passing the limit was not always enough
Rev-erbA mod: modulators of Rev-erb alpha DNA binding, primary screen, biochemical, FITC-DNA, fluorescence polarization, uHTS; Nuclear receptor subfamily 1 group D member 1 (Homo sapiens), P20393; Rev-erbα–FITC-DNA binding, 90 min; activity, % at 10 µM; 370,000 compounds, 0.79% hits; AID 1259318, 2017;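 active means activity above about 14%, limit read from the data; passing the limit was not always enough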;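 further: 0% = DMSO wells with 35 nM protein and 100% = DMSO wells with 750 nM protein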
Rin1-Abl confirm: Rin1-Abl binding inhibitor retest, confirmation, biochemical, TR-FRET; purified proteins; inhibition, % at 7.35 µM; 1,300 compounds, 49% hits; shares compounds with Rin1 Abl inh; in the data active means inhibition above about 6.5%
GFP quench-1: GFP fluorescence inhibitors and quenchers, artefact control for Rin1-Abl interaction inhibitor project, biochemical | shares compounds with Rin1 Abl inh | inhibitors/quenchers counterscreen | inhibition, % at 6.75 µM | 1,300 compounds, 8.5% hits | AID 602125, 2011; in the data active means inhibition above about 6.5%;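 further: ABL1-eGFP fusion protein alone without its partner RIN1-SBP; 0% = protein with vehicle and 100% = wells lacking protein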
GFP quench dose: GFP fluorescence inhibitors and quenchers, dose response, artefact control for Rin1-Abl interaction inhibitor project, biochemical. IC50, µM. shares compounds with Rin1 Abl inh. 230 tested, under 10 active. GFP fluorescence interference/quenching counterscreen;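 further: ABL1-eGFP fusion protein alone without its RIN1 binding partner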
GFP quench-2: GFP fluorescence inhibitors and quenchers, late-stage follow-up, artefact control for Rin1-Abl interaction inhibitor project, biochemical, dose response | shares compounds with Rin1 Abl inh | GFP fluorescence quenching counterscreen | IC50, µM | 25 tested, under 10 active
The depositor's hits bear a star; . = no result shown. A selection: hits, their analogues and other compounds. The true share with any hit is near 1.8%. Unless noted, how the calls were made is not given here.

SMILES	PG9 Ab binder	Tb MetRS inh	Rin1 Abl inh	Rev-erbA mod	Rin1-Abl confirm	GFP quench-1	others
Oc1ccc(/C=N/N2CCCCC2)c(O)c1O	-3.0	1.9	25.2*	-3.7	31.6*	6.2	GFP quench dose=>67.6
Oc1ccc(/C=N/N2CCOCC2)c(O)c1O	-2.8	-0.1	30.4*	-0.3	33.0*	6.5	GFP quench dose=>67.6
COc1cc(=O)[nH]c(SCC(=O)Nc2ccc3ccccc3c2)n1	0.4	0.2	12.7*	-6.0	0.1	0.1
COc1cc2c3nc4n(c(=O)c3n(CC(=O)N3CCCC3)c2cc1OC)CCS4	-2.1	-1.2	0.7	-5.9	.	.
CC(=O)N1CCCN(C(=O)CN2C(=O)CC(C)(C)S(=O)(=O)c3ccccc32)CC1	.	.	.	0.1	.	.
COC(=O)c1ccc(COC(=O)C2CCN(S(=O)(=O)c3ccc(C)c(C)c3)CC2)o1	-1.6	-0.5	16.4*	-2.8	31.4*	-1.5	GFP quench dose=>67.5
CC1(c2nnc(-c3ccccc3)o2)CC(c2ccc(Cl)cc2)=NO1 (configuration not stated)	-0.3	-0.4	0.0	6.5	.	.
COCCCNC(=O)CSc1nnc(-c2cccnc2)n1C1CCCCC1	.	.	.	-2.8	.	.
Cc1ccc(Nc2nc(C)c(CCC(C)C)c(=O)[nH]2)cc1	-0.5	0.4	-0.2	0.5	.	.
C=CCn1c(Cc2cccs2)nnc1SCC(=O)Nc1ccc(OCc2ccccc2)cc1	.	.	.	-1.6	.	.
CCNC(=O)c1ccc(=O)n(Cc2ccc(Cl)cc2Cl)c1	-2.8	-0.9	-0.3	-6.6	.	.
CN(CCO)c1ccc2c(c1)Oc1ccccc1CN(Cc1cn(Cc3ccc(F)cc3)nn1)S2(=O)=O	.	.	.	-9.9	.	.
Cc1cc(C)c2c(c1)SC1=NC(c3ccccc3)(C(F)(F)F)NC(=O)N12 (configuration not stated)	-0.3	-0.3	7.0*	-2.7	1.9	-1.0
O=C(Nc1cccc(Cl)c1)Nc1cccc(C(=O)O)c1	-1.8	0.8	5.9*	-5.1	-2.4	-0.4
Cc1nc2c(c(=O)c3ccccc3n2C)c(=O)n1C1CCCC1	-1.0	.	.	-2.8	.	.
COCC(=O)OCc1cc2cccc(C)c2[nH]c1=O	-1.7	-0.1	-0.5	5.7	.	.
COc1ccccc1C(=O)Nc1ccc(C(=O)N2CCCCC2)cc1	-1.8	-0.7	14.1*	-5.2	12.8*	-0.3
CCOC(=O)N1CCN(CCC(=O)Nc2ccc(C)c(Br)c2)CC1	-0.3	-1.8	5.6*	3.1	5.7	-0.8
CC(C)N(C(=O)Cn1c(-c2ccccc2Cl)nc2ccccc21)c1ccccc1	-1.8	-1.1	-0.8	0.7	.	.
Cc1ccc2oc(=O)c3cnn(CC(=O)N4CCN(c5ccccc5)CC4)c3c2c1	1.1	-0.3	1.0	2.4	.	.
COc1ccc(CNC(=O)C(C#N)c2nc3ccccc3nc2N2CCN(C)CC2)cc1 (configuration not stated)	-1.3	0.1	-8.8	-0.7	.	.
N=c1c2c(ccn1CCCc1ccccc1)Oc1ccc3ccccc3c1C2c1ccccc1 (configuration not stated)	.	.	.	8.9	.	.
O=c1[nH]c(Cc2ccc(Cl)cc2)nc2ccccc12	-1.2	-0.8	-0.8	1.8	.	.
Cn1c2ccccc2c(=O)c2cc(C#Cc3ccccn3)ccc21	1.0	-0.1	-1.6	0.0	.	.
COc1cccc(C(=O)Nc2cccc(SC)c2)c1	-1.7	-0.2	6.3*	-2.5	0.2	-0.4
SMILES	PG9 Ab binder	Tb MetRS inh	Rin1 Abl inh	Rev-erbA mod	Rin1-Abl confirm	GFP quench-1	others
NC(=O)COc1ccc2oc(-c3ccccc3)cc(=O)c2c1	-0.9	-0.8	-5.0	0.0	.	.
CCCCc1cc(=O)oc2cc(OCC(=O)NC(Cc3c[nH]c4ccc(O)cc34)C(=O)O)ccc12 (configuration not stated)	-1.9	1.6	0.2	-0.8	.	.
COc1ccc(-c2n[nH]c3c2CN(C(=O)c2ccccc2)CC3)cc1	-1.4	-0.8	-3.9	-2.2	.	.
Nn1c(SCC(=O)Nc2ccccc2-c2ccccc2)nnc1-c1cc(-c2ccc(F)cc2)n[nH]1	.	.	.	-4.0	.	.
COc1ccc(OC)c(N=Cc2c(O)c3ccccc3oc2=O)c1	-3.4	-1.2	-0.5	-3.1	.	.
COc1ccc(Cc2nc3ccc(S(=O)(=O)N4CCOCC4)cc3[nH]2)cc1	-1.0	0.6	-3.0	-3.9	.	.
O=C(O)CC1(CC(=O)Nc2cccc(C(=O)O)c2)CCCC1	1.1	-0.8	8.0*	0.6	-1.8	-0.3
CC(C)[C@H](NC(=O)OCc1ccccc1)C(=O)N[C@@H](Cc1ccccc1)C1(O)CN(C)C(C(=O)NCc2ccccn2)CO1 (some centres not stated)	.	.	.	-3.6	.	.
COc1ccc(/C=N\NC(=O)c2cc(O)c(O)c(O)c2)cc1CN1CCN(c2ccc(F)cc2)CC1	-3.8	1.4	52.6*	-1.8	49.5*	11.4*
CN(Cc1ccc(F)cc1)C(=O)c1ccc(NS(=O)(=O)c2ccccc2)cc1	0.7	-0.3	9.5*	12.7	0.8	-0.1
CCOC(=O)c1ccc2ncc(C(=O)OCC)c(NCCN(C)C)c2c1	1.1	0.5	7.9*	3.7	-0.9	1.3
N#CC12CCCCC1CC1CCCCC1(C#N)N2Cc1cccnc1 (configuration not stated)	1.1	-0.9	52.8*	.	92.0*	-0.6	GFP quench dose=>67.5
O=C1CC(c2ccccc2)Oc2cc(O)cc(O)c21 (configuration not stated)	-0.2	0.2	0.4	-4.2	.	.
O=C(Nc1ccn(CCCN2CCN(Cc3ccc(F)cc3)CC2)c(=O)n1)OCc1ccccc1	-1.6	-1.2	18.8*	-6.4	19.5*	-0.5	GFP quench dose=>67.5
Cn1c(=O)c2c(nc(-n3ccnc3)n2Cc2ccc(Cl)cc2Cl)n(C)c1=O	2.4	-0.8	71.6*	0.7	67.6*	-0.4	GFP quench dose=>67.5;GFP quench-2=>67.5
S=C(NCCN1CCCCC1)Nc1ccccc1	-2.0	-0.5	9.0*	2.4	-0.2	-2.3
Cc1ccccc1-c1nnc(NC(=O)c2ccc(N3C(=O)CCC3=O)cc2)s1	0.7	-0.2	1.3	5.0	.	.
CSc1ccccc1OCc1cc(C(=O)N2CCNC(=O)C2)no1	-2.2	-0.2	48.0*	8.7	40.3*	-1.1	GFP quench dose=>67.6;GFP quench-2=>67.5

Screens from PubChem BioAssay.
